Here are results for 12 molecules from ChEMBL document CHEMBL4393677, “Comparative analysis of pyrimidine substituted aminoacyl-sulfamoyl nucleosides as potential inhibitors targeting class I aminoacyl-tRNA synthetases” (Eur J Med Chem, 2019).

For data set [1], the target named is T1, Tyrosine--tRNA ligase (Escherichia coli (strain K12)) (UniProt P0AGJ9).
T1 sequence (whole entry): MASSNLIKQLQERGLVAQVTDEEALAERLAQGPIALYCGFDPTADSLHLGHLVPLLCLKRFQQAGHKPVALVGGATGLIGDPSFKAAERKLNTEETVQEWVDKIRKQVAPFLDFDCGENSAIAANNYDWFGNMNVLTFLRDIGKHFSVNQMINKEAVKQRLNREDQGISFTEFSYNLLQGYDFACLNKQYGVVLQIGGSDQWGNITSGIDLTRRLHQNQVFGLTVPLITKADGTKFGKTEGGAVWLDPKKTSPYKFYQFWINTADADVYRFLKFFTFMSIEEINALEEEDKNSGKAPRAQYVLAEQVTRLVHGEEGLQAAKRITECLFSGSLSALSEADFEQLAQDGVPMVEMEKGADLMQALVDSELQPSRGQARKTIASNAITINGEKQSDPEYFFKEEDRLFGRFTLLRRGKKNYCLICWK
As to the kind of experiment: Inhibition of tyrRS in Escherichia coli BL21 (DE3) pLysS S30 extract over expressing SUMO incubated for 5 to 60 mins in presence of 14C-labeled tyrosine by liquid scintillation counting method.

Data set [2] deals with Isoleucine--tRNA ligase (Escherichia coli K-12) (UniProt P00956). Briefly: Inhibition of ileRS in Escherichia coli BL21 (DE3) pLysS S30 extract over expressing RimL incubated for 5 to 60 mins in presence of 14C-labeled isoleucine and acetyl-CoA by liquid scintillation counting method.
Chain of Isoleucine--tRNA ligase (Escherichia coli K-12) (P00956 whole entry): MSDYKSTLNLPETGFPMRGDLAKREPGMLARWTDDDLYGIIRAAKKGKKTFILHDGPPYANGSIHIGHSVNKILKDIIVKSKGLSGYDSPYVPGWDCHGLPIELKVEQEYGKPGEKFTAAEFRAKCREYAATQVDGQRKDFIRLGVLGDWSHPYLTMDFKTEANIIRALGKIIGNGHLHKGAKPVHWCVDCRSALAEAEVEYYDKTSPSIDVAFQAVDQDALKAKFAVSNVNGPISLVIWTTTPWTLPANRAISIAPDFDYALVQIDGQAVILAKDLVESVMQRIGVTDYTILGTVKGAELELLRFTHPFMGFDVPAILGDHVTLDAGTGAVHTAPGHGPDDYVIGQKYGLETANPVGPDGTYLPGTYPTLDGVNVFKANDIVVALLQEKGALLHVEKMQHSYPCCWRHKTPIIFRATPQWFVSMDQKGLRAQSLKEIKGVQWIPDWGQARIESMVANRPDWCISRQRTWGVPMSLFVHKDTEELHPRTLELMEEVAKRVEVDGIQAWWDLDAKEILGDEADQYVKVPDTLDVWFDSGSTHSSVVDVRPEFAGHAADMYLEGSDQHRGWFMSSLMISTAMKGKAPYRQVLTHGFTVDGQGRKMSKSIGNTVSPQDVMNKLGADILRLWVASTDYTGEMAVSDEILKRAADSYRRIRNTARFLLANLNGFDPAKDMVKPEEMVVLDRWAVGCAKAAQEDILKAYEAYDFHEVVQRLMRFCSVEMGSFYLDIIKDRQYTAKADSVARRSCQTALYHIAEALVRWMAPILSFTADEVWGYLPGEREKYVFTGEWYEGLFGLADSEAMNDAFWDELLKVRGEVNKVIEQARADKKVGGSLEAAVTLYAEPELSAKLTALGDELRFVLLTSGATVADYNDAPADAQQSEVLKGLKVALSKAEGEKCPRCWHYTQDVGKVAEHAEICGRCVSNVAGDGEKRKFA
Data set [3] has as its target T1, Tyrosine--tRNA ligase (Escherichia coli (strain K12)). As to the kind of experiment: Inhibition of tyrRS in Escherichia coli BL21 (DE3) pLysS S30 extract over expressing RimI incubated for 5 to 60 mins in presence of 14C-labeled tyrosine by liquid scintillation counting method.
The target in data set [4] is Isoleucine--tRNA ligase (Escherichia coli K-12) (UniProt P00956). Briefly: Inhibition of ileRS in Escherichia coli BL21 (DE3) pLysS S30 extract over expressing RimI incubated for 5 to 60 mins in presence of 14C-labeled isoleucine and acetyl-CoA by liquid scintillation counting method.
Data set [5] shares this target. Briefly: Inhibition of ileRS in Escherichia coli BL21 (DE3) pLysS S30 extract over expressing SUMO incubated for 5 to 60 mins in presence of 14C-labeled isoleucine and acetyl-CoA by liquid scintillation counting method.
The target of the next data set is Leucine--tRNA ligase (Escherichia coli (strain K12), UniProt P07813). As to the kind of experiment: Inhibition of purified Escherichia coli BL21 (DE3) leuRS incubated for 10 mins in presence of 14C-labeled leucine by radiolabel transfer assay. As to conditions: read-out: Ki(app).
Chain of Leucine--tRNA ligase (P07813 whole entry): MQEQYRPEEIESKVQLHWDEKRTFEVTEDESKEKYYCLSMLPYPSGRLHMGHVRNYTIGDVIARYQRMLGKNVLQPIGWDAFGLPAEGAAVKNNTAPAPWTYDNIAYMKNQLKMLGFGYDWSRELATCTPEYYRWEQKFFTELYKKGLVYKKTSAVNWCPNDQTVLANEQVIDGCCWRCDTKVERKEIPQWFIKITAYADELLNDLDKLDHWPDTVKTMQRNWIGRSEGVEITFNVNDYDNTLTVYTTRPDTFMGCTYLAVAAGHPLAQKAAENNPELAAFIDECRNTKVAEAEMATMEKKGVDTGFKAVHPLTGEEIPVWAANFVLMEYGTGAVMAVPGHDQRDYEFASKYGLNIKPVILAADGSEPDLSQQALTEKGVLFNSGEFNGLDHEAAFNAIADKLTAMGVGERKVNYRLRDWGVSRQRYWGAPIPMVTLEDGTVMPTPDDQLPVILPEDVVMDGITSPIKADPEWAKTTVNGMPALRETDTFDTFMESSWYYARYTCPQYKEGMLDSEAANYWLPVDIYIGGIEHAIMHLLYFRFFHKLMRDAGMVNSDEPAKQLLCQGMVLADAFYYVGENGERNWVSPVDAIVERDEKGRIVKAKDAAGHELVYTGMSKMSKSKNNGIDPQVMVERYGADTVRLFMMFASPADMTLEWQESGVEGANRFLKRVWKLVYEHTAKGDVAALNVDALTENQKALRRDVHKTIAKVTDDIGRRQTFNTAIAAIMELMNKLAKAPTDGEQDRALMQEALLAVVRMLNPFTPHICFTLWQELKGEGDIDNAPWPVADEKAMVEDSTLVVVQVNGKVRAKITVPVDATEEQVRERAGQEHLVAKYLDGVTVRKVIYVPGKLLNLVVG
The target of a further data set is Isoleucine--tRNA ligase (Escherichia coli K-12, UniProt P00956). As to the kind of experiment: Inhibition of purified Escherichia coli BL21 (DE3) ileRS incubated for 10 mins in presence of 14C-labeled isoleucine by radiolabel transfer assay. To be noted: read-out: Ki(app).
Chain of Isoleucine--tRNA ligase (P00956 whole entry): as the sequence (P00956 whole entry) above
In data set [6] the target is Isoleucine--tRNA ligase (Escherichia coli K-12) (UniProt P00956). Briefly: Inhibition of ileRS in Escherichia coli NCIB 8743 S30 extract assessed as aminoacylation at 250 nM incubated for 5 mins in presence of 14C-labeled isoleucine by liquid scintillation counting method relative to control. Also noted: scale not given: the % may be the effect or the level left. In outline:
(§1)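 S30 extract from cells grown in LB at 37 °C to OD600 1.2, sonicated, twice clarified; diluted 10-fold. Inhibitor (5 µM stock) preincubated 5 min with extract, then aminoacylation at 37 °C with 30 mM Tris pH 8.0, 1 mM DTT, 5 g/L tRNA, 3 mM ATP, 30 mM KCl, 8 mM MgCl₂, ¹⁴C-Ile 15 µM or ¹⁴C-Tyr 9.66 µM; quenched at 1 min, TCA filters counted. Activity relative to no-inhibitor extract; mean of three.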

A short description of data set [7]: Stability of compound in Escherichia coli NCIB 8743 S30 extract assessed as compound degradation incubated for 48 hr in presence of 14C-labeled isoleucine and acetyl-CoA by liquid scintillation counting method. It is filed as ADME, subcellular. In outline:
(§2)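 Inhibitor (5 μM stock) incubated at 37 °C up to 48 h with S30 extract (1:3), or with extract plus acetyl-CoA (10 mM stock) (1:1:3). Aliquots at set times added to aminoacylation mix (30 mM Tris pH 8.0, 1 mM DTT, tRNA, 3 mM ATP, 30 mM KCl, 8 mM MgCl₂, 10 μM ¹⁴C-isoleucine) at 37 °C; quenched after 1 min, ileRS activity by scintillation counting.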

The nature of data set [8]: Stability of compound in Escherichia coli NCIB 8743 S30 extract assessed as compound degradation incubated for 1 hr n presence of 14C-labeled isoleucine and acetyl-CoA by liquid scintillation counting method. It is filed as ADME, subcellular. In outline: as §2
Data set [9] has as its target T1, Tyrosine--tRNA ligase (Escherichia coli (strain K12)). As to the kind of experiment: Inhibition of tyrRS in Escherichia coli NCIB 8743 S30 extract assessed as aminoacylation at 250 nM incubated for 5 mins in presence of 14C-labeled tyrosine by liquid scintillation counting method relative to control. Also noted: scale not given: the % may be the effect or the level left. In outline: as §1

For another data set, the target named is T2, Tyrosine--tRNA ligase (Escherichia coli (strain K12), UniProt P0AGJ9).
T2 sequence (P0AGJ9 whole entry): T1 sequence (whole entry)
As to the kind of experiment: Inhibition of purified Escherichia coli BL21 (DE3) tyrRS incubated for 10 mins in presence of 14C-labeled tyrosine by radiolabel transfer assay. As to conditions: read-out: Ki(app).

Data set [10] concerns the target T1, Tyrosine--tRNA ligase (Escherichia coli (strain K12)). Briefly: Inhibition of tyrRS in Escherichia coli BL21 (DE3) pLysS S30 extract over expressing YhhY incubated for 5 to 60 mins in presence of 14C-labeled tyrosine by liquid scintillation counting method.
Data set [11] shares this target. Briefly: Inhibition of tyrRS in Escherichia coli BL21 (DE3) pLysS S30 extract over expressing RimL incubated for 5 to 60 mins in presence of 14C-labeled tyrosine by liquid scintillation counting method relative to control.
The target of data set [12] is Leucine--tRNA ligase (Escherichia coli (strain K12)) (UniProt P07813). As to the kind of experiment: Inhibition of leuRS in Escherichia coli BL21 (DE3) pLysS S30 extract over expressing YhhY incubated for 60 mins in presence of 14C-labeled leucine by liquid scintillation counting method.
Chain of Leucine--tRNA ligase (Escherichia coli (strain K12)) (P07813 whole entry): as the sequence (P07813 whole entry) above
The target in data set [13] is Isoleucine--tRNA ligase (Escherichia coli K-12) (UniProt P00956). As to the kind of experiment: Inhibition of ileRS in Escherichia coli BL21 (DE3) pLysS S30 extract over expressing YhhY incubated for 5 mins in presence of 14C-labeled isoleucine and acetyl-CoA by liquid scintillation counting method.
The target is the same in data set [14]. Briefly: Inhibition of ileRS in Escherichia coli BL21 (DE3) pLysS S30 extract over expressing YhhY incubated for 60 mins in presence of 14C-labeled isoleucine and acetyl-CoA by liquid scintillation counting method.
The target of data set [15] is Leucine--tRNA ligase (Escherichia coli (strain K12)) (UniProt P07813). As to the kind of experiment: Inhibition of leuRS in Escherichia coli BL21 (DE3) pLysS S30 extract over expressing YhhY incubated for 5 mins in presence of 14C-labeled leucine by liquid scintillation counting method.
Data set [16] can be described thus: Stability of compound in Escherichia coli BL21 (DE3) pLysS S30 extract assessed as compound degradation at 0.25 uM in presence of 14C-labeled isoleucine and acetyl-CoA by liquid scintillation counting method. The class given is ADME, subcellular.
The nature of data set [17]: Stability of compound in Escherichia coli NCIB 8743 S30 extract assessed as compound degradation at 0.25 uM in presence of 14C-labeled isoleucine and acetyl-CoA by liquid scintillation counting method. It is filed as ADME, subcellular. In outline:
as §2

Calls of active or inactive are those of the source. The calls are words filed in the database; no cut-off is given here.

In the case of `CC(C)C[C@H](N)C(=O)NS(=O)(=O)OC[C@H]1O[C@@H](n2ccc(=O)[nH]c2=O)[C@H](O)[C@@H]1O`, the inhibition result in data set [1], in [3], in data set [4] and in [5] was “Active” in each case. In addition, in data set [2], the inhibition entry is “inactive”. Besides, the Ki on Leucine--tRNA ligase amounted to 20.8 nM.

Consider `CC(C)C[C@H](N)C(=O)NS(=O)(=O)OC[C@H]1O[C@@H](n2cnc3c(N)ncnc32)[C@H](O)[C@@H]1O`, for which the inhibition entry in [1], in [3], in [4] and in data set [5] was “Active” throughout. Further, the inhibition result in data set [2] was “inactive”.

On to `CC[C@H](C)[C@H](N)C(=O)NS(=O)(=O)OC[C@H]1O[C@@H](n2ccc(=O)n(C)c2=O)[C@H](O)[C@@H]1O`, for which the Ki on Isoleucine--tRNA ligase worked out at 1040 nM. The Activity in [6] lay within 17 to 34%. The Stability entry in data set [7] and in [8] was “Stable” throughout.

`Nc1ccn([C@@H]2O[C@H](COS(=O)(=O)NC(=O)[C@@H](N)Cc3ccc(O)cc3)[C@@H](O)[C@H]2O)c(=O)n1`: the inhibition entry in data set [1], in data set [3], in data set [4] and in data set [5] was “Active” each time. In addition, in data set [9], the result was inactive. The Ki at Tyrosine--tRNA ligase was 1480 nM. Moreover, in data set [10], the inhibition result is “inactive”.

On to `Nc1ncnc2c1ncn2[C@@H]1O[C@H](COS(=O)(=O)NC(=O)[C@@H](N)Cc2ccc(O)cc2)[C@@H](O)[C@H]1O`, for which the inhibition entry in data set [1], in data set [3], in [11], in data set [4], in [10] and in data set [5] was “Active” each time. Further, the Activity in data set [9] is 0.05 to 1.8%.

For `Cn1c(=O)ccn([C@@H]2O[C@H](COS(=O)(=O)NC(=O)[C@@H](N)Cc3ccc(O)cc3)[C@@H](O)[C@H]2O)c1=O`, in data set [9], the Activity lay within 37 to 62%. The Ki on Tyrosine--tRNA ligase turned out to be 149 nM.

`CC(C)C[C@H](N)C(=O)NS(=O)(=O)OC[C@H]1O[C@@H](n2ccc(N)nc2=O)[C@H](O)[C@@H]1O`: the inhibition entry in data set [1], in data set [3], in [4] and in data set [5] was “Active” each time. In [2], the inhibition result was “inactive”. Moreover, the Ki on Leucine--tRNA ligase amounted to 9.8 nM.

Regarding `CC[C@H](C)[C@H](N)C(=O)NS(=O)(=O)OC[C@H]1O[C@@H](n2ccc(N)nc2=O)[C@H](O)[C@@H]1O`, the inhibition result in data set [12], in [14] and in [2] was “inactive” each time. For the same molecule, the inhibition result in [13], in [1], in data set [3], in [15], in data set [4] and in data set [5] was “Active” in each case. Besides, at Isoleucine--tRNA ligase, the Ki is 17.2 nM. Also, in [6], the Activity is 5 to 14%. Also, the Stability entry in [7] and in data set [8] was “Stable” each time.

Regarding `CC[C@H](C)[C@H](N)C(=O)NS(=O)(=O)OC[C@H]1O[C@@H](n2ccc(=O)[nH]c2=O)[C@H](O)[C@@H]1O`, the inhibition entry in data set [12], in data set [14] and in data set [2] was “inactive” throughout. Further, the inhibition result in data set [13], in [1], in data set [3], in data set [15], in data set [4] and in data set [5] was “Active” in each case. Also, on Isoleucine--tRNA ligase, the Ki amounted to 55 nM. In addition, the Activity in data set [6] fell in the range of 5 to 14%. For the same molecule, the Stability entry in [16], in data set [7], in data set [8] and in data set [17] was “Stable” throughout.

As for `CC(C)C[C@H](N)C(=O)NS(=O)(=O)OC[C@H]1O[C@@H](n2ccc(=O)n(C)c2=O)[C@H](O)[C@@H]1O`, the Ki on Leucine--tRNA ligase stood at 29.5 nM.

`CC[C@H](C)[C@H](N)C(=O)NS(=O)(=O)OC[C@H]1O[C@@H](n2cnc3c(N)ncnc32)[C@H](O)[C@@H]1O`: the inhibition result in data set [12], in [13], in data set [1], in data set [3], in [15] and in [4] was “Active” in each case. Further, the inhibition result in data set [5] was “Active”. Besides, the inhibition result in [14] and in data set [2] was “inactive” each time. Besides, the Activity in data set [6] was 0.05 to 1.8%. For the same molecule, the Stability entry in data set [16], in data set [7], in data set [8] and in [17] was “Stable” throughout.

With `N[C@@H](Cc1ccc(O)cc1)C(=O)NS(=O)(=O)OC[C@H]1O[C@@H](n2ccc(=O)[nH]c2=O)[C@H](O)[C@@H]1O`, the inhibition result in data set [1], in data set [3], in [11], in [4], in data set [10] and in [5] was “Active” each time. In addition, the Activity in data set [9] fell in the range of 37 to 62%. Also, the Ki at Tyrosine--tRNA ligase came out at 43.4 nM.
